According to ChEMBL document CHEMBL4270555, “Synthesis and biological evaluation of magnolol derivatives as melatonergic receptor agonists with potential use in depression” (Eur J Med Chem, 2018):
Active and inactive are the calls of the source. The rule behind the calls is not given here.

Legend:
[1] = Drug metabolism in Sprague-Dawley rat urine assessed as 5'-acryloyl-2'-hydroxy-5-propionylbiphenyl-2-yl hydrogen sulfate formation at 100 mg/kg, po by UPLC-IT-TOF-MS analysis; assay type: ADME, organism-based; conditions: in vivo
How it was run: (§1)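 Male/unspecified SD rats (n = 6) housed individually in metabolic cages, dosed orally at 100.0 mg/kg; controls given 0.5% CMC-Na orally. Plasma, urine and faeces collected. LC-IT-TOF-MS on C18 column at 30 °C, formic acid (0.05%) water/acetonitrile gradient 5–100% B over 18 min, 0.2 mL/min; positive and negative ion modes with automatic MS/MS.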

Mus musculus [2] = assay: Increase in norepinephrine level in Kunming mouse thalamus at 40 mg/kg, po treated for 7 days by HPLC-ECD analysis; assay type: functional, organism-based
How it was run: (§2)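 Male Kunming mice (18–20 g) given vehicle or 40 mg/kg for 7 days, then killed by cervical dislocation. Frontal cortex, hippocampus, striatum, hypothalamus and thalamus dissected on ice, homogenized in ice-cold 0.2 M perchloric acid with 0.1 mM EDTA, centrifuged 15,000 rpm, 20 min, 4 °C. Supernatant analysed by HPLC-ECD at +0.50 V; phosphate/octanesulfonate mobile phase pH 3.0 with 12% methanol. Levels in ng/g, mean ± SEM.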

Rattus norvegicus [3] = assay: Toxicity in Sprague-Dawley rat assessed as death at 2000 mg/kg, po measured continuously for first 4 hrs followed by measured every hour for next 24 hrs and at 6 hrs intervals for following 48 hrs post dose; assay type: organism-based; conditions: in vivo
How it was run: (§3)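 Followed OECD 425 in adult SD rats (180–220 g), three groups of six. Vehicle control received 0.5% CMC-Na orally; separate male and female groups received 2000 mg/kg orally. Endpoints observed: behaviour, breathing, cutaneous effects, sensory nervous system responses, gastrointestinal effects and deaths.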

[4] = Drug metabolism in Sprague-Dawley rat feces assessed as 5,5'-diallylbiphenyl-2,2'-diol formation at 100 mg/kg, po by UPLC-IT-TOF-MS analysis; assay type: ADME, organism-based; conditions: in vivo
How it was run: (§4)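 Rats (n = 6) housed in metabolic cages received 100.0 mg/kg orally; controls received 0.5% CMC-Na. Plasma, urine and faeces were collected and analyzed by LC-IT-TOF-MS on a C18 column at 30 °C. Gradient 5–100% acetonitrile with 0.05% formic acid over 18 min at 0.2 mL/min; positive and negative ion MS/MS.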

[5] = Drug metabolism in Sprague-Dawley rat feces assessed as 2S,3S,4S,5R,6S)-6-(5,5'-diallyl-2'-((2S,3R,4S,5S,6R)-3,4,5-trihydroxy-6-(hydroxymethyl)tetrahydro-2H-pyran-2-yloxy)biphenyl-2-yloxy)-3,4,5-trihydroxytetrahydro-2H-pyran-2-carboxylic acid formation at 100 mg/kg, po by UPLC-IT-TOF-MS analysis; assay type: ADME, organism-based; conditions: in vivo; how it was run: as §4
Mus musculus [6] = assay: Increase in 5-hydroxyindole-3-acetic acid level in Kunming mouse frontal cortex at 40 mg/kg, po treated for 7 days by HPLC-ECD analysis; assay type: functional, organism-based; how it was run: as §2
[7] = Drug metabolism in Sprague-Dawley rat urine assessed as (2S,3S,4S,5R,6S)-3,4,5-trihydroxy-6-(5-(1-hydroxyallyl)-5'-(1-hydroxypropyl)-2'-((2S,3R,4S,5S,6R)-3,4,5-trihydroxy-6-(hydroxymethyl)tetrahydro-2H-pyran-2-yloxy)biphenyl-2-yloxy)tetrahydro-2H-pyran-2-carboxylic acid formation at 100 mg/kg, po by UPLC-IT-TOF-MS analysis; assay type: ADME, organism-based; conditions: in vivo; how it was run: as §1
Mus musculus [8] = assay: Increase in 4-hydroxy-3-methoxyphenylacetic acid level in Kunming mouse thalamus at 40 mg/kg, po treated for 7 days by HPLC-ECD analysis; assay type: functional, organism-based; how it was run: as §2
Mus musculus [9] = assay: Decrease in dopamine level in Kunming mouse thalamus at 40 mg/kg, po treated for 7 days by HPLC-ECD analysis; assay type: functional, organism-based
How it was run: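 Male Kunming mice received vehicle or 40 mg/kg for 7 days, then were killed by cervical dislocation and the brain regions dissected on ice. Tissue was homogenized in ice-cold 0.2 M perchloric acid with 0.1 mM EDTA and centrifuged at 15,000 rpm, 20 min, 4 °C. Supernatant was analyzed by HPLC-ECD (+0.50 V; phosphate/octanesulfonate mobile phase, pH 3.0). Results in ng/g, mean ± SEM.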

Rattus norvegicus [10] = assay: Toxicity in Sprague-Dawley rat assessed as change in gastrointestinal effects at 2000 mg/kg, po measured continuously for first 4 hrs followed by measured every hour for next 24 hrs and at 6 hrs intervals for following 48 hrs post dose; assay type: organism-based; conditions: in vivo; how it was run: as §3
[11] = Drug metabolism in Sprague-Dawley rat plasma assessed as 5'-(1-hydroxyallyl)-5-(1-hydroxypropyl)-2'-((2S,3R,4S,5S,6R)-3,4,5-trihydroxy-6-(hydroxymethyl)tetrahydro-2H-pyran-2-yloxy)biphenyl-2-yl hydrogen sulfate formation at 100 mg/kg, po by UPLC-IT-TOF-MS analysis; assay type: ADME, organism-based; conditions: in vivo; how it was run: as §4
[12] = Retention time of the compound by UPLC-IT-TOF-MS analysis; assay type: physicochemical
How it was run: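 Retention on C18 column (100 × 2.1 mm, 1.8 µm) at 30 °C; mobile phase A 0.05% formic acid in water, B 0.05% formic acid in acetonitrile, 0.2 mL/min, linear 5–100% B over 0–18.0 min; IT-TOF-MS detection in positive and negative modes.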

[13] = Drug metabolism in Sprague-Dawley rat plasma assessed as 2'-hydroxy-5'-(1-hydroxyallyl)-5-propylbiphenyl-2-yl hydrogen sulfate formation at 100 mg/kg, po by UPLC-IT-TOF-MS analysis; assay type: ADME, organism-based; conditions: in vivo; how it was run: as §4
[14] = Drug metabolism in Sprague-Dawley rat urine assessed as (2S,3S,4S,5R,6S)-6-(5-acryloyl-2'-hydroxy-5'-(1-hydroxyallyl)biphenyl-2-yloxy)-3,4,5-trihydroxytetrahydro-2H-pyran-2-carboxylic acid formation at 100 mg/kg, po by UPLC-IT-TOF-MS analysis; assay type: ADME, organism-based; conditions: in vivo; how it was run: as §1
[15] = Drug metabolism in Sprague-Dawley rat feces assessed as (2S,3R,4S,5S,6R)-2-(5,5'-diallyl-2'-methoxybiphenyl-2-yloxy)-6-(hydroxymethyl)tetrahydro-2H-pyran-3,4,5-triol formation at 100 mg/kg, po by UPLC-IT-TOF-MS analysis; assay type: ADME, organism-based; conditions: in vivo; how it was run: as §4
[16] = Drug metabolism in Sprague-Dawley rat urine assessed as 1-(2'-hydroxy-5'-(1-hydroxyallyl)-6-((2S,3R,4S,5S,6R)-3,4,5-trihydroxy-6-(hydroxymethyl)tetrahydro-2H-pyran-2-yloxy)biphenyl-3-yl)prop-2-en-1-one formation at 100 mg/kg, po by UPLC-IT-TOF-MS analysis; assay type: ADME, organism-based; conditions: in vivo; how it was run: as §1
Rattus norvegicus [17] = assay: Toxicity in Sprague-Dawley rat assessed as caustic injuries at 2000 mg/kg, po measured over 4 hrs; assay type: organism-based; conditions: in vivo
How it was run: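 Following OECD 425, adult SD rats (180–220 g), six per group: vehicle (0.5% CMC-Na) controls, plus males and females given 2000 mg/kg orally. Watched continuously for 4 h for behaviour, breathing, cutaneous, sensory and gastrointestinal signs, then hourly to 24 h and every 6 h for the next 48 h.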

[18] = Drug metabolism in Sprague-Dawley rat feces assessed as 5'-acryloyl-2'-hydroxy-5-propionylbiphenyl-2-yl hydrogen sulfate formation at 100 mg/kg, po by UPLC-IT-TOF-MS analysis; assay type: ADME, organism-based; conditions: in vivo; how it was run: as §4

## C=CCc1ccc(O)c(-c2cc(CC=C)ccc2O[C@@H]2O[C@H](CO)[C@@H](O)[C@H](O)[C@H]2O)c1
[1]
  Drug metabolism: Metabolite_Detected
Mus musculus [2]
  Activity: Active
Rattus norvegicus [3]
  Activity: Non-Toxic
[4]
  Drug metabolism: Metabolite_Detected
[5]
  Drug metabolism: Metabolite_Detected
Mus musculus [6]
  Activity: Active
[7]
  Drug metabolism: Metabolite_Detected
Mus musculus [8]
  Activity: Active
Mus musculus [9]
  Activity: Active
Rattus norvegicus [10]
  Activity: Non-Toxic
[11]
  Drug metabolism: Metabolite_Notdetected
[12]
  Retention_time: 11.23 min
[13]
  Drug metabolism: Metabolite_Notdetected
[14]
  Drug metabolism: Metabolite_Detected
[15]
  Drug metabolism: Metabolite_Detected
[16]
  Drug metabolism: Metabolite_Detected
Rattus norvegicus [17]
  Activity: Non-Toxic
[18]
  Drug metabolism: Metabolite_Notdetected
